# Assay outcomes deposited in PubChem by several laboratories.
# A selection: hits, their analogues and other compounds. The true share with any hit is near 1.4%.
# Diaphorase act: compounds boosting diaphorase resazurin reduction – biochemical, uHTS, resorufin fluorescence, counter-screen for diaphorase-coupled primary assays, primary screen; hit rate 0.005% among 190,000; activation factor at 20 µM; Diaphorase/resazurin coupled assay, 16 min; active compounds read high; 1 = vehicle wells, 0 = NADH-free wells;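 active = diaphorase activity raised at least twofold by the compound at 20 µM; inactive = activation factor below 2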
#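 Material: Clostridium kluyveri diaphorase, purified enzyme; Quantity: enzyme 0.07 U/mL final; Medium: HEPES pH 7.4 buffer with MgCl2 and Tween 20; Dosing: single compound dose of 20 µM, 1% DMSO final; Schedule: 16 min reaction at room temperature; Measured by: red resorufin fluorescence at 544/590 nm excitation/emission.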
# PMI act hi M6P: human PMI activators, high substrate, primary screen, biochemical, fluorescence intensity, near-saturating mannose 6-phosphate | Mannose-6-phosphate isomerase (Homo sapiens), P34949 | coupled PMI enzyme assay, resazurin fluorescence, 20 min; active compounds read high; 1 = untreated enzyme, 0 = substrate-free blank | activation factor at 20 µM | hit rate 0.34% among 190,000;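 active = activation factor of 2 or more at 20 µM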
#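 Technique: Diaphorase-driven resazurin-to-resorufin fluorescence, excitation 544, emission 590 nm | Assay system: Human PMI in coupled enzyme assay | Times: Enzyme reaction with compound 20 min at room temperature | Medium: HEPES-buffered pH 7.4 with magnesium and detergent | Reagent: Mannose-6-phosphate 1.0 mM (near-saturating) plus 0.22 mM NADP+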
# GSH fluor: compound fluorescence on glutathione beads, profiling panel, artefact control, biophysical, 488/530 nm, flow cytometry. GSH beads flow cytometry, compound fluorescence 488/530 nm; active compounds read high. fluorescence (KMESF) at 10 µM. hit rate 0.25% among 190,000; in the data active = fluorescence above about 89;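 also: glutathione beads carrying GST-tagged Bcl family fusion proteins plus one bare bead set; values are compound well signal with DMSO vehicle wells as background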
# p47phox inh: p47phox/p22phox peptide binding inhibitors, primary screen, biochemical, uHTS, NADPH oxidase regulatory subunit | Neutrophil cytosol factor 1 (Homo sapiens), P14598 | fluorescence polarization, 2 h | inhibition, % at 24.7 µM | hit rate 0.53% among 220,000 | AID 1274, 2008;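 active = inhibition above about 30%, limit read from the data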;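 also: 0% = p47phox with labelled peptide and 100% = labelled peptide alone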
# Target sequence (P14598 whole entry, looked up): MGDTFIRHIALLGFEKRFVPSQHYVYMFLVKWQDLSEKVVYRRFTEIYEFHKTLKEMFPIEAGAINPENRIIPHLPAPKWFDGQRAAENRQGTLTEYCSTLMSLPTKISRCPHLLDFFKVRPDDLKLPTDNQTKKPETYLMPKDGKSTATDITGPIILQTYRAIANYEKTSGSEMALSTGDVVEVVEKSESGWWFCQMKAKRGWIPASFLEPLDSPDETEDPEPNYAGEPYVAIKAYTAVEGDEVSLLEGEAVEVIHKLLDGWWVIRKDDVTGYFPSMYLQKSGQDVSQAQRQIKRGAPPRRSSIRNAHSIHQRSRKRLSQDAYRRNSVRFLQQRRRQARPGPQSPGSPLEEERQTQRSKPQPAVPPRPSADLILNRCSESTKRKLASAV
# Avidin bead fluor: green autofluorescence of compounds with avidin beads – biophysical, 488/530 nm, flow cytometry, artefact control, profiling panel. compound fluorescence 488/530 nm; active compounds read high. AID 1775, 2009. hit rate 0.38% among 220,000. fluorescence (KMESF) at 10 µM; in the data active = fluorescence above about 47
# PMI activator: activators of human PMI, primary screen, biochemical, fluorescence intensity, near-Km mannose 6-phosphate; purified human PMI, coupled resazurin fluorescence, 20 min; active compounds read high; 1 = vehicle control, 0 substrate-free wells; hit rate 0.005% among 190,000; AID 1214, 2008; activation factor at 20 µM;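 active = activation factor of 2 or more at 20 µM, relative to plate controls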
# * marks the source's active call; other numbers are inactive results; x = no result shown.
SMILES,Diaphorase act,PMI act hi M6P,GSH fluor,p47phox inh,Avidin bead fluor,PMI activator
COc1ccc(C(=O)NCC(=O)OCC(=O)Nc2cc(OC)ccc2OC)cc1,1,1,37,0,6,1
CCN1CCCC(Sc2nc3c([nH]2)c(=S)n(C)c(=O)n3C)C1 (centres undefined),x,x,x,-4,8,x
CC(=O)Nc1cnc2ccccc2n1,0.8,0.9,24,-16,102*,0.9
CC1=NN(c2ccc(S(=O)(=O)O)cc2Cl)C(=O)C1,0.7,2*,11,-10,12,1.4
C=CCn1c(CCSCc2ccc(OC)c(C)c2)n[nH]c1=S,0.8,0.9,23,-8,14,0.9
CCN(C(=O)c1cc(Cl)ccc1OC)C1CCCCC1,0.9,1,28,-16,4,0.9
COc1cc2c(cc1NC(=O)C(C)Sc1ccc(C)cc1)oc1ccccc12 (centres undefined),0.2,0.8,27,-11,9,0.8
O=S(=O)(c1ccc(N=C2NN=C(c3cc(F)ccc3F)CS2)cc1)N1CCOCC1,1,2.3*,14,-22,8,1.7
N=C1CCC(=N)c2c1c(O)c1ccccc1c2O,x,x,x,125*,4,x
O=C(Nc1ccc(Cl)c(C(F)(F)F)c1)N1CCCC(O)C1 (centres undefined),1,1.1,14,-3,66*,1.1
N#C/C(=C\c1ccc(OCc2ccc(C(=O)O)cc2)cc1)C(=O)N1CCOCC1,0.9,1,12,-13,12,1
Cc1nnc(SCC(=O)Nc2ccccc2)n(N)c1=O,0.9,0.9,19,-1,55*,0.9
Cn1c(=O)[nH]c(=O)c2c1nc(Br)n2C/C=N/NC(=O)c1ccccc1,x,x,x,-2,7,x
O=C(COC(=O)c1cc([N+](=O)[O-])ccc1NCCO)NCc1cccs1,0.9,0.9,22,6,23,1
CC1(C)CC(=O)C=C(Nc2ccccc2F)C1,0.9,0.9,267*,-2,8,0.9
C#CCn1cc(C=C2C(=O)c3ccccc3C2=O)c2ccccc21,0.8,0.9,5,81*,7,1
COc1ccc(/C=N/n2c(N)c(S(=O)(=O)c3cccs3)c3nc4ccccc4nc32)cc1OC,0.8,1,16,-20,47*,0.9
CCOC(=O)c1c2n(c3ccc(OC(C)=O)cc13)CCC2,1,1.1,27,38*,7,1
COc1cc(/C=N/NC(=O)COc2ccccc2C)ccc1OC(=O)c1cccs1,0.8,0.9,26,-3,35,0.9
Cc1ccc(-n2sc3ccccc3c2=O)cc1S(=O)(=O)N1CCCCC1,0.5,0.1,6,85*,7,0
NN/C(=C\[N+](=O)[O-])Nc1ccccc1,0.9,2.6*,9,-1,13,1.7
Clc1cccc(-c2cc3nc4c(c(N5CCOCC5)n3n2)CCCC4)c1,0.8,0.9,19,-9,35,0.8
Cc1cc(C(=O)N/N=C\c2ccc(COc3ccc([N+](=O)[O-])cc3)o2)ccc1[N+](=O)[O-],0.8,0.8,37,-10,14,0.8
O=C(C1CCN(S(=O)(=O)c2cccc3cccnc23)CC1)N1CCN(C2CCCCC2)CC1,0.9,0.9,14,-1,27,0.9
O=C(/C=C/c1ccccc1)Nc1nc(-c2ccncc2)cs1,1,1,16,31*,24,1.1
SMILES,Diaphorase act,PMI act hi M6P,GSH fluor,p47phox inh,Avidin bead fluor,PMI activator
CC(C)n1cc(/C=C2/SC(=O)N(CC(=O)Nc3ccc4c(c3)OCO4)C2=O)c2ccccc21,0.9,1,12,-45,18,1.1
CCOc1ccc(NC(=O)CN2CCN(CC(=O)c3ccc(OCC)cc3)CC2)cc1,1,2*,26,-14,17,1.6
Cc1ccc(OCc2ccc(C(=O)Nc3nc4ccccc4n3Cc3ccccc3)o2)c([N+](=O)[O-])c1,1,1,12,32*,9,1
CC(/C=C/C=C/c1ccccc1)=N\NC(=O)c1cccnc1,0.8,2.1*,11,-1,11,1.6
CCOC(=O)c1cn(CC(=O)Nc2ccc(C)cc2)nn1,1,1,24,-11,15,1
CS(=O)(=O)N1CCN(c2ccccc2NC(=O)c2cccs2)CC1,0.9,1.1,10,-6,47*,1
CCCn1c(N)c(C(=O)CSc2nc3ccccc3c(=O)n2Cc2ccccc2)c(=O)[nH]c1=O,0.9,0.9,16,18,64*,0.9
COc1ccc(CCNC(=O)Cn2nc(C(=O)O)c3ccccc3c2=O)cc1OC,1.2,1.2,10,-1,9,1.2
Cc1ccc(C(C)C)c(OCc2n[nH]c(=S)o2)c1,0.9,1.1,13,-34,8,1
CCOc1ccc(NC(N)=O)cc1OCC,1,1,20,-10,13,1
Cc1ccc(OC(=O)C(C)c2cccc(C(=O)c3ccccc3)c2)cc1 (centres undefined),0.9,0.9,7,31*,27,0.9
Cc1nccn1S(=O)(=O)c1ccc(Br)cc1Br,0.9,1,10,4,92*,1
COc1cc2c3nnc(-c4ccc(F)cc4)c-3cn(Cc3cccc(F)c3)c2cc1OC,1.4,1.2,90*,13,19,1.1
S=C1NC(c2ccccc2)N2C(=S)NC(c3ccccc3)N12 (centres undefined),0.8,0.9,50,-20,33,0.5
CCOc1ccc(N2C(=O)Nc3ccccc3C2(O)C(=O)NCc2ccc(F)cc2)cc1 (centres undefined),0.8,1,12,5,11,1
O=C(NCCCN1CCN(CCCNC(=O)c2ccc(F)cc2)CC1)c1ccc(F)cc1,1.1,1,16,-7,13,1
Cc1ccc(-n2cc(-c3ccc([N+](=O)[O-])cc3)[nH]c2=S)c(C)c1,0.9,1,18,-15,10,0.9
CC(=O)c1ccc(N2CCN(C(=O)Cn3c(=S)[nH]c4ncccc4c3=O)CC2)cc1,1,1,14,-7,9,1
Cc1cc(C(F)F)n2ncc(C(=O)NCc3ccccc3)c2n1,1,1,17,-4,31,1
CCCCn1c(SCN2C(=O)c3ccccc3C2=O)nc2cc(S(N)(=O)=O)ccc21,0.7,0.9,15,-17,23,1
CCOc1ccc2nc3c(cc2c1)CN(CCOC)C(=NC)S3,0.8,0.8,114*,-11,5,0.9
O=C(Nc1c(C(=O)Nc2ccccc2)cnn1-c1ccccc1)c1ccco1,0.8,0.9,5,-16,4,0.9
